Screens deposited in PubChem by several laboratories.
Shown is part of a subset that was picked to be rich in hits.
Jurkat viability: cytotoxicity toward Jurkat T cells, primary screen, cytotoxicity control, cell-based, Jurkat E6.1, 60K MLSMR library. Jurkat E6.1 viability, ATP luminescence, 48 h. inhibition, % at 4 µM. actives 1.2% (n = 56,000). AID 463, 2006;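 active means inhibition above the mean inhibition of all tested compounds plus 3 SD, cut at about 28% in these data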
MMP13 inh: human MMP13 inhibitors, primary screen, biochemical, FRET peptide cleavage | Collagenase 3 (Homo sapiens), P45452 | MMP-13 fTHP FRET cleavage, Mca fluorescence | inhibition, % at 4 µM | actives 0.07% (n = 65,000) | AID 570, 2006;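 active means inhibition above the mean of compound-free control plate wells plus 3 SD, cut at about 14% in these data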;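 further: 0% = DMSO wells and 100% = wells with reference MMP-13 inhibitor after basal subtraction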
TNAP act DEA: human TNAP enzyme activators, primary screen, biochemical, luminescent, intermediate phosphate acceptor level | 64,000 tested, under 10 active | purified TNAP, CDP-star luminescence, 100 mM DEA, 30 min; active compounds read high; scale: 0 levamisole-inhibited, 1 vehicle-only enzyme | activation factor at 20 µM;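 active means activation factor of at least 2 at 20 µM, relative to controls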
Target sequence (P05186 whole entry, looked up): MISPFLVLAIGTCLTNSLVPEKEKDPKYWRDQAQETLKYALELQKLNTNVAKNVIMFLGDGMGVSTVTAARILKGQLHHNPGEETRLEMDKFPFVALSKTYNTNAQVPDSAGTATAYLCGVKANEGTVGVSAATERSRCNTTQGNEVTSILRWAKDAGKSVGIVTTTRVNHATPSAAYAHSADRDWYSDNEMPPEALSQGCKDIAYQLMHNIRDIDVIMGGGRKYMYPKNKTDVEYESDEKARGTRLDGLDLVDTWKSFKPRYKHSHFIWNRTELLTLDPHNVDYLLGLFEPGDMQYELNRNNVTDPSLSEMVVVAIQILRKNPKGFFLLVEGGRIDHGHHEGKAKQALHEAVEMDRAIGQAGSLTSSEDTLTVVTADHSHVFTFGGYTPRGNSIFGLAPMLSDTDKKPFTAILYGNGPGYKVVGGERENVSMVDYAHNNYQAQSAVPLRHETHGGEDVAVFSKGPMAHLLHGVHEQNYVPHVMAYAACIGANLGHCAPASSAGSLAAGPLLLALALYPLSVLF
Candida biofilm: clotrimazole potentiators killing Candida biofilms, primary screen, with clotrimazole, Alamar Blue. AID 834, 2007. actives 0.14% (n = 85,000). inhibition, % at 6 µM. C. albicans biofilm + clotrimazole;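 active means inhibition above 20%; inactive means inhibition below 20%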;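 further: preformed 24 hr biofilms exposed to compound for 48 hr; 0% = biofilm without compound and 100% = blank killed by clotrimazole plus chlorhexidine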
HEK293 NFkB inh: inhibitors of PMA/ionomycin-induced NF-kB reporter, primary screen, antigen receptor NF-kB inhibitor project, cell-based, HEK-293 luciferase reporter, luminescence | AID 465, 2006 | actives 0.21% (n = 62,000) | HEK-293 NF-kB luciferase reporter | inhibition, % at 3 µM;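 active means inhibition above the mean of all tested compounds plus 3 SD, cut at about 40% in these data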;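 further: 0% = stimulated DMSO wells and 100% = 10 µM reference inhibitor 5653914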
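System – HEK-293 cells with stable firefly luciferase reporter driven by four HIV NF-kB elements · Doses – one dose, 3 µM · Schedule – 1 h compound pre-incubation, 16 h PMA/ionomycin at 37 °C · Technique – luminescence from luciferase substrate reagent · Measure – percent inhibition normalized per plate to DMSO and reference-inhibitor controls · Replicates – tested once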
* hit, by the source's call; nt = no result shown.

SMILES | Jurkat viability | MMP13 inh | TNAP act DEA | Candida biofilm | HEK293 NFkB inh
CCOc1cc(C)c(Cl)cc1S(=O)(=O)n1cnc2ccccc21 | 3 | 1 | 0.9 | 4 | 13
CC(=O)C1=C(C)Nc2ncnn2C1c1ccc(Cl)cc1Cl (centres undefined) | 1 | -6 | 0.9 | 6 | 4
Cc1cc(C#N)c(C)n1-c1cc(S(=O)(=O)N2CCOCC2)ccc1N1CCCC1 | nt | nt | nt | 7 | nt
COc1cccc(-c2nnc3n2N=C(C(C)(C)C)CS3)c1 | nt | 1 | 0.9 | 1 | 50*
O=c1c2cc3ccccc3n2cnn1Cc1ccccc1F | 50* | -42 | 0.9 | 6 | 18
CC(C)Cn1c(N)c(C(=O)CSc2ccc3c(c2)OCCO3)c(=O)n(C)c1=O | 36* | 11 | 0.9 | 1 | 38
Clc1ccc(-n2ncc3c(NCC4CCCO4)ncnc32)cc1 (centres undefined) | 8 | -16 | 0.9 | 23* | -38
COc1ccc(N/C(=C(/C(Cl)=C(Cl)Cl)[N+](=O)[O-])n2nnc3ccccc32)cc1OC | nt | nt | nt | -2 | nt
COc1ccc(S(=O)(=O)Cc2ccc(C(=O)N3CCN(c4cccc(C)c4)C(C)C3)o2)cc1 (centres undefined) | 90* | -3 | 0.9 | 9 | 9
CC(C)CC1N=C2c3ccccc3N=C(SCc3cc(=O)n4ccccc4n3)N2C1=O (centres undefined) | 10 | -4 | 0.9 | 2 | 4
COc1ccc(Nc2nc(N3CCCC3)nc3ccccc23)c(OC)c1 | 28* | 2 | 0.9 | 0 | 16
Cc1cc(-n2c(C)cc(C(=O)CSc3ncnc4ccccc34)c2C)no1 | nt | -5 | 1 | 7 | 40*
Cc1ccc(NC(=O)COC(=O)C2CC2C)c(S(=O)(=O)N2CCCCC2)c1 (centres undefined) | -1 | 2 | 0.9 | 12 | 14
Cc1c(Br)c([N+](=O)[O-])nn1CC(=O)NCc1cccnc1 | nt | nt | nt | 5 | nt
CCOc1ccc(OCc2cccc(C(=O)N3CCOCC3)c2)cc1 | 0 | -2 | 0.9 | 5 | 50*
COc1ccccc1-c1nc2n(n1)C(c1ccc(Cl)cc1)C(C(N)=O)=C(C)N2 (centres undefined) | 8 | -9 | 0.9 | 4 | 16
O=C(C(Cc1ccccc1)n1cccc1)N1CCCCCC1 (centres undefined) | -6 | 3 | 0.8 | 21* | 4
Cc1ccc(C2/C(=C(\O)c3c(C)nc4ccccn34)C(=O)C(=O)N2CCCN2CCOCC2)o1 (centres undefined) | -9 | 2 | 1 | 1 | 8
COCCCNc1nc2c(c(=O)n(C)c(=O)n2C)n1Cc1cccc(OC)c1 | nt | 3 | 1 | -5 | nt
Nc1nc(-c2ccccc2)cc(N2CCCCC2)n1 | 78* | 3 | 0.9 | -4 | 29
Cc1cccc(Nc2nnc(-c3ccc(C(=O)N4C[C@H]5C[C@H](C4)c4cccc(=O)n4C5)cc3)c3ccccc23)c1 | nt | nt | nt | 3 | nt
CCOc1cc(S(=O)(=O)NCC2OCCc3ccccc32)c(OCC)cc1-n1cnnn1 (centres undefined) | 3 | -57 | 1 | 6 | 20
Cc1cccc(S(=O)(=O)N(CC(=O)Nc2ccccc2C)Cc2ccco2)c1 | nt | nt | nt | 39* | nt
CCCCCCc1ccc(-c2ncc(N)cn2)cc1 | 51* | -19 | 0.9 | 2 | -31
COc1cc(-n2nc(C)c3c2OC(N)=C(C#N)C3c2ccccc2)c(Cl)c(Br)c1O (centres undefined) | -10 | 16* | 0.8 | 2 | 12
SMILES | Jurkat viability | MMP13 inh | TNAP act DEA | Candida biofilm | HEK293 NFkB inh
CCC(C)c1ccc(NC(=O)C2CCCN(c3ncccn3)C2)cc1 (centres undefined) | 61* | -4 | 0.9 | nt | 8
COc1ccc(/C=N/n2c(SC)nnc2-c2ccccc2)c(OC)c1OC | 68* | -2 | 0.9 | -4 | -2
CC1=C(C#N)C(Nc2ccc(C)cn2)(C(F)(F)F)C(=O)N1 (centres undefined) | nt | nt | nt | 2 | nt
CCCCN(CCCC)S(=O)(=O)c1ccc(C(=O)Nc2nnc(CSC)o2)cc1 | 3 | 4 | 0.9 | nt | 14
CSc1nc2nc3c(c(=O)n2[nH]1)CN(Cc1ccccc1)CC3 | 102* | 0 | 0.9 | 6 | 11
CC(=O)Nc1ccccc1OCC(=O)c1cc(C)n(Cc2cccs2)c1C | 100* | -2 | 0.9 | 0 | 55*
Cc1oc(-c2ccc(Cl)cc2)nc1CN1CCCC(C(=O)N2CCN(C(=O)c3ccco3)CC2)C1 (centres undefined) | 62* | -6 | 0.9 | 1 | 38
Cn1c(Cn2c(=O)sc3ccccc32)nnc1SCC(=O)NC1CCCCC1 | -3 | 0 | 1 | 21* | 0
O=C(Nc1cccnc1)c1cccnc1 | nt | 0 | 1 | 3 | nt
